{"source": "paper PMC5542026", "about": "(Cell, 2017)", "key": {"[1]": {"system": "S. pyogenes ATCC 12344", "test": "Broth-microdilution MIC, wild-type parent", "assay_type": "cell-based", "conditions": "Todd Hewitt broth, 16 h, growth inhibited by >90%"}, "[2]": {"system": "E. coli strain D21f2tolC", "test": "Broth-microdilution MIC, wild-type parent", "assay_type": "cell-based", "conditions": "LB broth, 16 h, growth inhibited by >90%"}, "[3]": {"molecular_target": "bacterial RNAP (Escherichia coli, UniProt P0A8T7+P0A8V2)", "test": "RNAP-inhibitory activity in vitro", "assay_type": "biochemical, E. coli; S. aureus; B. subtilis", "conditions": "read-out: IC50, inhibition of bacterial RNAP"}, "[4]": {"system": "human serum proteins", "test": "Growth-curve assays in absence and presence of 30% human serum", "assay_type": "in vitro ADME"}, "[5]": {"system": "S. pyogenes C203", "test": "Mouse Streptococcus pyogenes peritonitis model", "assay_type": "in vivo", "how_it_was_run": "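Female ICR mice (23–25 g) were acclimatised for one week at 23±2°C and 55±10% humidity. They were infected intraperitoneally with 4×10^3 cfu S. pyogenes C203 in 0.5 ml saline containing 1% peptone. Groups of eight, randomised and unblinded, received 2.5-fold test compound dilutions in 5% dextrose by one of three regimens: i.v. at 10 min and 6 h (total 3.2–50 mg/kg); single i.v. at 10 min; or single s.c. at 10 min (each total 1.024–40 mg/kg).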"}, "[6]": {"system": "S. pyogenes Rif-resistant mutants", "test": "Cross-resistance of Rif-resistant mutants to PUM", "assay_type": "cell-based", "conditions": "Figs. 1B–C,E", "how_it_was_run": "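S. pyogenes mutants were selected on Todd Hewitt agar with rifampicin at 0.1–2 μg/ml (1–16x MIC) and sequenced. Thirteen mutants and the isogenic wild-type parent were grown in Todd Hewitt broth at 37°C in 7% CO2/6% O2/4% H2/83% N2 to OD600 0.4–0.8. They were tested by broth microdilution with a 2-fold test compound series (0 or 1.56–100 μg/ml) for 16 h at 37°C. MIC was taken at >90% growth inhibition.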"}, "[7]": {"system": "S. pyogenes strain L49 or S. pneumoniae strain L44", "test": "Checkerboard interaction assays PUM + Rif", "assay_type": "cell-based", "conditions": "FICI"}, "[8]": {"system": "S. pyogenes strain ATCC 12344", "test": "Spontaneous resistance rate, Luria-Delbrück fluctuation assays", "assay_type": "cell-based", "conditions": "compared with Rif", "how_it_was_run": "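Luria-Delbrück fluctuation assay. ~1×10^9 cfu S. pyogenes ATCC 12344 per plate were plated on Todd Hewitt agar (1.5% agar) containing 64 or 128 μg/ml test compound, or 1 or 2 μg/ml rifampicin. Colonies were counted after 24 h at 37°C, with at least six independent determinations each.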"}, "[9]": {"system": "E. coli strain D21f2tolC", "test": "MIC on LB agar", "assay_type": "cell-based", "conditions": "E. coli D21f2tolC plated on LB agar"}, "[10]": {"system": "S. pyogenes and E. coli resistant mutants", "test": "Cross-resistance between PUM and Lpm, Myx, Stl, CBR703, Sal", "assay_type": "cell-based"}, "[11]": {"system": "E. coli GE-resistant mutants", "test": "Cross-resistance of GE-resistant mutants to PUM", "assay_type": "cell-based"}, "[12]": {"system": "Staphylococcus simulans strain M22", "test": "Effects on macromolecular synthesis", "assay_type": "cell-based", "conditions": "PUM 100–200 μM", "how_it_was_run": "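Staphylococcus simulans M22 was grown in 0.5x Mueller Hinton II broth at 37°C with shaking to OD600 0.5, then diluted to OD600 0.1–0.2. [2-14C]-thymidine was added at 6 kBq/ml for 15 min, and the culture was split. One half received test compound (final 100–200 μM). Samples taken at 0, 10, 20 and 40 min were quenched in ice-cold 10% TCA/1 M NaCl and held 30–60 min on ice.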"}, "[13]": {"molecular_target": "T1, E. coli RNAP σ^70 holoenzyme (Escherichia coli, UniProt P0A8T7+P0A8V2)", "test": "Formation of RNAP-promoter open complex", "assay_type": "biochemical", "conditions": "500 μM PUM"}, "[14]": {"molecular_target": "T2, E. coli RNAP (Escherichia coli, UniProt P0A8T7+P0A8V2)", "test": "Nucleotide addition in transcription initiation", "assay_type": "biochemical", "conditions": "500 μM PUM", "how_it_was_run": "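Run per an earlier published protocol, labelled with 5 μM [α32P]UTP (3 Bq/fmol). Reactions contained no inhibitor, the test compound, 2 μM rifampicin or 100 μM lipiarmycin.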"}, "[15]": {"molecular_target": "T2, E. coli RNAP", "test": "Nucleotide addition in transcription elongation", "assay_type": "biochemical", "conditions": "500 μM PUM", "how_it_was_run": "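Run per an earlier published protocol. Reactions contained no inhibitor, the test compound, 2 μM rifampicin or 100 μM lipiarmycin as comparator.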"}, "[16]": {"molecular_target": "T1, E. coli RNAP σ^70 holoenzyme", "test": "Nucleotide addition at elevated NTP concentrations", "assay_type": "biochemical", "conditions": "6 μM PUM; 10–500 μM varied NTP"}, "[17]": {"molecular_target": "T1, E. coli RNAP σ^70 holoenzyme", "test": "Nucleotide addition on standard and U-less cassette templates", "assay_type": "biochemical", "conditions": "standard vs U-less cassette template; 0–20 μM PUM"}, "[18]": {"molecular_target": "E. coli RNAP core enzyme (Escherichia coli, UniProt P0A8T7+P0A8V2)", "test": "Single-nucleotide-addition reactions", "assay_type": "biochemical", "conditions": "25 μM PUM; 2.5 μM NTPs", "how_it_was_run": "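Elongation complexes were assembled on nucleic-acid scaffolds, annealed 5 min at 95°C and step-cooled to 4°C in 5 mM Tris-HCl pH 7.7, 200 mM NaCl, 10 mM MgCl2. Steps at 37°C: 10 min preincubation, 5 min with compound (0 or 25 μM), 5 min with single NTP.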"}, "[19]": {"molecular_target": "T1, E. coli RNAP σ^70 holoenzyme", "test": "Multiple-nucleotide-addition reactions", "assay_type": "biochemical", "conditions": "10 μM NTPs"}, "[20]": {"system": "S. pyogenes PUM-resistant mutants", "test": "Resistance levels of spontaneous PUM-resistant mutants", "assay_type": "cell-based", "conditions": "substitutions at β residues 565, 681, and 684, and β′ residue 786"}, "[21]": {"system": "E. coli D21f2tolC with plasmid-encoded RNAP β/β′ derivatives", "test": "E. coli plasmid-based resistance assay", "assay_type": "cell-based", "conditions": "substitutions β565 Glu→Gly and β681 Met→Lys", "how_it_was_run": "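E. coli transformants were grown from single colonies in LB with 200 μg/ml ampicillin at 37°C with shaking to OD600 0.4–0.8. They were induced with 1 mM IPTG for 1 h. About 2×10^5 cells were added to wells holding a 2-fold dilution series of test compound in the same medium (final 0 or 25–4000 μg/ml) and incubated 16 h at 37°C with shaking.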"}, "[22]": {"molecular_target": "[565Glu→Asp]β-RNAP σ^70 holoenzyme (Escherichia coli, UniProt P0A8T7+P0A8V2, E565D)", "test": "Fluorescence-detected transcription assay, mutant RNAP", "assay_type": "biochemical, E. coli"}}, "note": "*1 amine or outer side, *2 acyl side, *3 side chain or, on linkers, in order; H or OH if unused. Where a SMILES comes first, the peptide text is derived from it. Bridges are numbered along the chain shown (N, C = ends). [ ]: non-standard residue; d: D form. The star is where a group is joined. X2 = C[C@H](Oc1ccc([C@H](N[*:1])C(=O)[*:2])cc1)[C@@]1(/C=C/C(=O)[*:3])CO1; X1 = CC(C)[C@H](O)[C@H](C)C(=O)*; aIle = CC[C@@H](C)[C@H](N)C(=O)O; dNMeF = CN[C@H](Cc1ccccc1)C(=O)O; aThr = C[C@H](O)[C@H](N)C(=O)O", "data": [{"molecule": "CNC(=O)[C@@H](C)[C@H]1C(=O)/C(=C(O)/C=C/C(C)=C/[C@@H](C)[C@H]2O[C@@]3(C)O[C@H](C=C[C@@]34CO4)[C@@H]2C)C(=O)N1[C@@H]1CC[C@H](O)[C@H](C)O1", "note": "[streptolydigin]", "values": [{"measurement": "MICwild-type", "setting": "[1]", "value": 3.13, "unit": "µg/mL"}, {"measurement": "MICwild-type", "setting": "[2]", "value": 3.13, "unit": "µg/mL"}]}, {"molecule": "GE23077", "values": [{"measurement": "MICwild-type", "setting": "[2]", "value": 500, "unit": "µg/mL"}]}, {"molecule": "ONC(=Nc1ccccc1)c1cccc(C(F)(F)F)c1", "note": "[CBR703]", "values": [{"measurement": "MICwild-type", "setting": "[2]", "value": 6.25, "unit": "µg/mL"}]}, {"molecule": "CC[C@@H](C)[C@@H]1NC(=O)[C@H](NC(=O)[C@@H](C)[C@@H](O)C(C)C)[C@H](C)OC(=O)[C@H]2COC(=O)CNC(=O)/C=C/[C@@]3(CO3)[C@H](C)Oc3ccc(cc3)[C@H](NC1=O)C(=O)N(C)[C@H](Cc1ccccc1)C(=O)N[C@@H]([C@H](C)O)C(=O)N2", "note": "[salinamide A] (X1-[dT][aIle][X2][dNMeF][aThr][dS]; ester 1-C; linker 3-6 via G)", "values": [{"measurement": "MICwild-type", "setting": "[2]", "value": 0.049, "unit": "µg/mL"}]}, {"molecule": "CO[C@H]1/C=C/O[C@@]2(C)Oc3c(C)c(O)c4c(O)c(c(/C=N/N5CCN(C)CC5)c(O)c4c3C2=O)NC(=O)/C(C)=C\\C=C\\[C@H](C)[C@H](O)[C@@H](C)[C@@H](O)[C@@H](C)[C@H](OC(C)=O)[C@@H]1C", "note": "[Rif, rifampin]", "values": [{"measurement": "MICwild-type", "setting": "[1]", "value": 0.098, "unit": "µg/mL"}, {"measurement": "MICwild-type", "setting": "[2]", "value": 0.20, "unit": "µg/mL"}]}, {"molecule": "NC(=O)CC[C@@H](C(=O)NC[C@H]1O[C@@H](c2c[nH]c(=O)[nH]c2=O)[C@H](O)[C@@H]1O)N(O)C(=O)CN=C(N)N", "note": "[PUM, pseudouridimycin]", "values": [{"measurement": "IC50", "setting": "[3]", "value": 100, "unit": "nM"}, {"measurement": "antibacterial activity in absence versus presence of human serum", "setting": "[4]; 30% human serum, Fig. 1C rows 1–4", "value": "Identical results"}, {"measurement": "unbound fraction", "setting": "[4]; human serum proteins, inferred from 30% human serum assays", "value": "~ 100%"}, {"measurement": "ED50 (dose yielding 50% survival at 7 days)", "setting": "[5]", "value": 9, "unit": "mg/kg"}, {"measurement": "cross-resistance with Rif", "setting": "[6]", "value": "no cross-resistance"}, {"measurement": "antibacterial activity when co-administered with Rif", "setting": "[7]", "value": "additive antibacterial activity"}, {"measurement": "spontaneous resistance rates", "setting": "[8]", "value": "an order-of-magnitude lower than those of Rif"}, {"measurement": "MICwild-type", "setting": "[1]", "value": 6.25, "unit": "µg/mL"}, {"measurement": "MICwild-type", "setting": "[2]", "value": 400, "unit": "µg/mL"}, {"measurement": "MIC under these conditions", "setting": "[9]", "value": "~800", "unit": "µg/mL"}, {"measurement": "cross-resistance with Lpm, Myx, Stl, CBR703, and Sal", "setting": "[10]", "value": "does not exhibit cross-resistance"}, {"measurement": "cross-resistance with GE", "setting": "[11]", "value": "partial cross-resistance"}, {"measurement": "effect on DNA synthesis ([14C]-thymidine incorporation)", "setting": "[12]", "value": "little or no inhibition of DNA synthesis"}, {"measurement": "effect on RNA synthesis ([3H]-uridine incorporation)", "setting": "[12]", "value": "rapid and strong inhibition of RNA synthesis"}, {"measurement": "effect on protein synthesis ([14C]-isoleucine incorporation)", "setting": "[12]", "value": "slower and weaker inhibition of protein synthesis"}, {"measurement": "effect on formation of catalytically-competent RNAP-promoter open complex, RPo", "setting": "[13]", "value": "Absence of inhibition"}, {"measurement": "effect on nucleotide addition in transcription initiation", "setting": "[14]", "value": "Inhibition by PUM of nucleotide addition in transcription initiation"}, {"measurement": "effect on nucleotide addition in transcription elongation", "setting": "[15]", "value": "Inhibition by PUM of nucleotide addition in transcription elongation"}, {"measurement": "effect of high NTP concentrations on transcription inhibition", "setting": "[16]", "value": "high concentrations of UTP–but not high concentrations of GTP, ATP, or CTP–overcome transcription inhibition by PUM"}, {"measurement": "template dependence of transcription inhibition", "setting": "[17]", "value": "inhibits transcription only on templates that direct incorporation of U"}, {"measurement": "nucleotide specificity of inhibition, single-nucleotide addition", "setting": "[18]", "value": "inhibits incorporation of U, but not G, A, or C"}, {"measurement": "nucleotide specificity of inhibition, multiple-nucleotide addition", "setting": "[19]", "value": "inhibits incorporation of U, but not G, A, or C"}, {"measurement": "PUM-resistance (MIC/MICwild-type)", "setting": "[20]", "value": "≥ 4", "unit": "x"}, {"measurement": "resistance (MIC/MICwild-type)", "setting": "[21]", "value": "≥ 4", "unit": "x"}, {"measurement": "inhibition of purified RNAP containing β565 Glu→Asp", "setting": "[22]", "value": "PUM-resistant phenotype"}]}, {"molecule": "lipiarmycin A3", "values": [{"measurement": "MICwild-type", "setting": "[1]", "value": 6.25, "unit": "µg/mL"}, {"measurement": "MICwild-type", "setting": "[2]", "value": 1.56, "unit": "µg/mL"}]}, {"molecule": "CCCC/C(C)=C/C=C(\\C)C(=O)c1c(O)cc([C@H](C)CC/C=C/NC(=O)OC)oc1=O", "note": "[myxopyronin B]", "values": [{"measurement": "MICwild-type", "setting": "[1]", "value": 6.25, "unit": "µg/mL"}, {"measurement": "MICwild-type", "setting": "[2]", "value": 0.20, "unit": "µg/mL"}]}]}
